According to ChEMBL document CHEMBL1926518, “Synthesis of macrolones with central piperazine ring in the linker and its influence on antibacterial activity” (2011):
Converted amounts (≈) assume the structure as drawn.

What was measured:
Type in all cases: functional
Streptococcus pyogenes [1] = test: Antibacterial activity against constitutive macrolide, licosamide and streptogramin-resistant Streptococcus pyogenes 166 GR-Micro by broth microdilution technique
Method in brief: (§1)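 MICs were determined by CLSI broth microdilution, with double dilutions of compound. In the streptococcal medium, 5% horse serum replaced lysed blood. Streptococci were grown on Columbia agar with 5% sheep blood before testing. Results are given in µg/mL.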

Haemophilus influenzae = test: Antibacterial activity against Haemophilus influenzae ATCC 49247 by broth microdilution technique
Method in brief: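 MIC by broth microdilution per CLSI guidelines with doubling dilutions of compounds. Before testing, organisms were grown on Mueller-Hinton chocolate agar. Values reported in µg/mL.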

Moraxella catarrhalis = test: Antibacterial activity against Moraxella catarrhalis ATCC 23246 by broth microdilution technique
Method in brief: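 MIC by broth microdilution per CLSI guidelines with doubling dilutions of compounds. Before testing, organisms were grown on Columbia agar with 5% sheep blood. Values reported in µg/mL.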

Staphylococcus aureus [2] = test: Antibacterial activity against inducible macrolide, licosamide and streptogramin-resistant Staphylococcus aureus 90256/97 by broth microdilution technique
Method in brief: (§2)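 MICs were determined by CLSI broth microdilution, with double dilutions of compound. Staphylococci were grown on Mueller–Hinton agar before testing. Results are given in µg/mL.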

Streptococcus pyogenes [3] = test: Antibacterial activity against inducible macrolide, licosamide and streptogramin-resistant Streptococcus pyogenes Finland 11 by broth microdilution technique; method in brief: as §1
Streptococcus pneumoniae [4] = test: Antibacterial activity against constitutive macrolide, licosamide and streptogramin-resistant Streptococcus pneumoniae 58 Spain by broth microdilution technique; method in brief: as §1
Streptococcus pyogenes [5] = test: Antibacterial activity against efflux-mediated macrolide-resistant Streptococcus pyogenes 3 Finland by broth microdilution technique; method in brief: as §1
Streptococcus pneumoniae [6] = test: Antibacterial activity against inducible macrolide-resistant, constitutive licosamide and streptogramin-resistant Streptococcus pneumoniae 134 GR-Micro by broth microdilution technique; method in brief: as §1
Streptococcus pneumoniae [7] = test: Antibacterial activity against erythromycin-sensitive Streptococcus pneumoniae SP030 by broth microdilution technique
Method in brief: (§3)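 Streptococcal MICs by CLSI broth microdilution with doubling dilutions, but with 5% horse serum in the medium in place of lysed blood. Before testing, strains were grown on Columbia agar with 5% sheep blood. Values reported in µg/mL.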

Streptococcus pneumoniae [8] = test: Antibacterial activity against efflux-mediated macrolide-resistant Streptococcus pneumoniae Ci137 by broth microdilution technique; method in brief: as §1
Streptococcus pyogenes [9] = test: Antibacterial activity against erythromycin-sensitive Streptococcus pyogenes 3565 by broth microdilution technique; method in brief: as §3
Staphylococcus aureus [10] = test: Antibacterial activity against constitutive macrolide, licosamide and streptogramin-resistant Staphylococcus aureus PK2 by broth microdilution technique; method in brief: as §2
Staphylococcus aureus [11] = test: Antibacterial activity against erythromycin-sensitive Staphylococcus aureus ATCC 13709 by broth microdilution technique
Method in brief: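 MIC by broth microdilution per CLSI guidelines with doubling dilutions of compounds. Before testing, staphylococci were grown on Mueller–Hinton agar. Values reported in µg/mL.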

Staphylococcus aureus [12] = test: Antibacterial activity against efflux-mediated macrolide-resistant Staphylococcus aureus PK1 by broth microdilution technique; method in brief: as §2

Row | SMILES | MIC (Streptococcus pyogenes [1]) | MIC (Haemophilus influenzae) | MIC (Moraxella catarrhalis) | MIC (Staphylococcus aureus [2]) | MIC (Streptococcus pyogenes [3]) | MIC (Streptococcus pneumoniae [4]) | MIC (Streptococcus pyogenes [5]) | MIC (Streptococcus pneumoniae [6]) | MIC (Streptococcus pneumoniae [7]) | MIC (Streptococcus pneumoniae [8]) | MIC (Streptococcus pyogenes [9]) | MIC (Staphylococcus aureus [10]) | MIC (Staphylococcus aureus [11]) | MIC (Staphylococcus aureus [12])
1 | CC[C@H]1OC(=O)[C@H](C)[C@@H](O[C@H]2C[C@@](C)(OC)[C@@H](OC(=O)CCN3CCN(CC#Cc4ccc5c(c4)c(=O)c(C(=O)O)cn5CC)CC3)[C@H](C)O2)[C@H](C)[C@@H](O[C@@H]2O[C@H](C)C[C@H](N(C)C)[C@H]2O)[C@](C)(O)C[C@@H](C)CN(C)[C@H](C)[C@@H](OC)[C@]1(C)O | 16 µg/mL (≈ 13.8 µM) | 1 µg/mL (≈ 0.865 µM) | 0.5 µg/mL (≈ 0.432 µM) | 8 µg/mL (≈ 6.92 µM) | ≤ 0.125 µg/mL | 4 µg/mL (≈ 3.46 µM) | ≤ 0.125 µg/mL | 8 µg/mL (≈ 6.92 µM) | ≤ 0.125 µg/mL | ≤ 0.125 µg/mL | ≤ 0.125 µg/mL | > 64 µg/mL | 0.25 µg/mL (≈ 0.216 µM) | 0.5 µg/mL (≈ 0.432 µM)
2 | CCOC(=O)c1cn(CC)c2ccc(C#CCN3CCN(CCC(=O)O[C@H]4[C@H](C)O[C@@H](O[C@H]5[C@H](C)[C@@H](O[C@@H]6O[C@H](C)C[C@H](N(C)C)[C@H]6O)[C@](C)(O)C[C@@H](C)CN(C)[C@H](C)[C@@H](OC)[C@](C)(O)[C@@H](CC)OC(=O)[C@@H]5C)C[C@@]4(C)OC)CC3)cc2c1=O | 32 µg/mL (≈ 27 µM) | 32 µg/mL (≈ 27 µM) | 8 µg/mL (≈ 6.75 µM) | > 64 µg/mL | 0.25 µg/mL (≈ 0.211 µM) | 1 µg/mL (≈ 0.844 µM) | 1 µg/mL (≈ 0.844 µM) | 0.5 µg/mL (≈ 0.422 µM) | ≤ 0.125 µg/mL | ≤ 0.125 µg/mL | ≤ 0.125 µg/mL | > 64 µg/mL | 4 µg/mL (≈ 3.38 µM) | > 64 µg/mL
3 | CC[C@H]1OC(=O)[C@H](C)[C@@H](O[C@H]2C[C@@](C)(OC)[C@@H](O)[C@H](C)O2)[C@H](C)[C@@H](O[C@@H]2O[C@H](C)C[C@H](N(C)C)[C@H]2O)[C@](C)(OC)C[C@@H](C)C(=O)[C@H](C)[C@@H](O)[C@]1(C)O [CLARITHROMYCIN] | > 64 µg/mL | 8 µg/mL (≈ 10.7 µM) | ≤ 0.125 µg/mL | > 64 µg/mL | 1 µg/mL (≈ 1.34 µM) | > 64 µg/mL | 4 µg/mL (≈ 5.35 µM) | > 64 µg/mL | ≤ 0.125 µg/mL | 4 µg/mL (≈ 5.35 µM) | ≤ 0.125 µg/mL | > 64 µg/mL | 0.25 µg/mL (≈ 0.334 µM) | 32 µg/mL (≈ 42.8 µM)
4 | CC[C@H]1OC(=O)[C@H](C)[C@@H](O[C@H]2C[C@@](C)(OC)[C@@H](OC(=O)CCN3CCN(CCCc4ccc5c(c4)c(=O)c(C(=O)O)cn5CC)CC3)[C@H](C)O2)[C@H](C)[C@@H](O[C@@H]2O[C@H](C)C[C@H](N(C)C)[C@H]2O)[C@](C)(O)C[C@@H](C)CN(C)[C@H](C)[C@@H](OC)[C@]1(C)O | 32 µg/mL (≈ 27.6 µM) | 1 µg/mL (≈ 0.862 µM) | 0.5 µg/mL (≈ 0.431 µM) | 4 µg/mL (≈ 3.45 µM) | ≤ 0.125 µg/mL | ≤ 0.125 µg/mL | ≤ 0.125 µg/mL | 16 µg/mL (≈ 13.8 µM) | ≤ 0.125 µg/mL | ≤ 0.125 µg/mL | ≤ 0.125 µg/mL | > 64 µg/mL | ≤ 0.125 µg/mL | 0.25 µg/mL (≈ 0.215 µM)
5 | CCOC(=O)c1cn(CC)c2ccc(C#CCN3CCN(C(=O)OC(C)(C)C)CC3)cc2c1=O | > 64 µg/mL | > 64 µg/mL | > 64 µg/mL | > 64 µg/mL | > 64 µg/mL | > 64 µg/mL | > 64 µg/mL | > 64 µg/mL | > 64 µg/mL | > 64 µg/mL | > 64 µg/mL | > 64 µg/mL | > 64 µg/mL | > 64 µg/mL
6 | CCOC(=O)c1cn(CC)c2ccc(CCCN3CCN(CCC(=O)O[C@H]4[C@H](C)O[C@@H](O[C@H]5[C@H](C)[C@@H](O[C@@H]6O[C@H](C)C[C@H](N(C)C)[C@H]6O)[C@](C)(OC)C[C@@H](C)C(=O)[C@H](C)[C@@H](O)[C@](C)(O)[C@@H](CC)OC(=O)[C@@H]5C)C[C@@]4(C)OC)CC3)cc2c1=O | 16 µg/mL (≈ 13.6 µM) | > 64 µg/mL | 4 µg/mL (≈ 3.41 µM) | > 64 µg/mL | 0.25 µg/mL (≈ 0.213 µM) | 8 µg/mL (≈ 6.82 µM) | ≤ 0.125 µg/mL | 16 µg/mL (≈ 13.6 µM) | ≤ 0.125 µg/mL | ≤ 0.125 µg/mL | ≤ 0.125 µg/mL | > 64 µg/mL | 4 µg/mL (≈ 3.41 µM) | > 64 µg/mL
